# Measurements as given in ChEMBL document CHEMBL1629579, “Correlating echinocandin MIC and kinetic inhibition of fks1 mutant glucan synthases for Candida albicans: implications for interpretive breakpoints” (Antimicrob Agents Chemother, 2009).
# Numbered stars: 1 amine (or outer) side, 2 acyl side, 3 side chain; on linkers, the order of the positions; unused ones are H or OH. Bridge positions count the residues as written; N and C are the ends. Square brackets hold non-standard residues; d marks the D form. Peptide text beside a SMILES is read from it. * marks the point of attachment. pTerphenylCO(4''-OnC5H11) = CCCCCOc1ccc(-c2ccc(-c3ccc(C(=O)*)cc3)cc2)cc1; Orn(4R-OH,5R-OH) = O=C([C@H](C[C@@H](O)[C@@H](O)N[*:3])N[*:1])[*:2]; hTyr(3S-OH,4S-OH) = N[C@H](C(=O)O)[C@H](O)[C@@H](O)c1ccc(O)cc1; Pro(3S-OH,4S-Me) = C[C@H]1CN[C@H](C(=O)O)[C@H]1O; Hyp = O=C(O)[C@@H]1C[C@@H](O)CN1
# What was measured:
# Candida albicans [1] = experiment: Antimicrobial activity against Candida albicans SC5314 by M27-A3 method in presence of 50% human serum; assay type: functional
# Outline: (§1)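 Broth microdilution per CLSI M27-A3 in RPMI 1640, done in triplicate on three separate days. Each strain was tested with and without 50% human serum. C. krusei ATCC 6258 and C. parapsilosis ATCC 22019 served as QC strains. Arithmetic means are reported, and geometric means were used for comparison.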
# Candida albicans [2] = experiment: Antimicrobial activity against Candida albicans 36082 by M27-A3 method; assay type: functional
# Outline: (§2)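 Broth microdilution per CLSI M27-A3 in RPMI 1640, with and without 50% human serum, in triplicate. C. krusei ATCC 6258 and C. parapsilosis ATCC 22019 served as quality-control strains. MIC reported as arithmetic mean of three repetitions on separate days.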
# Candida albicans [3] = experiment: Antimicrobial activity against Candida albicans 90028 by M27-A3 method; assay type: functional; outline: as §2
# Candida albicans [4] = experiment: Antimicrobial activity against Candida albicans 90028 by M27-A3 method in presence of 50% human serum; assay type: functional; outline: as §1
# Candida albicans [5] = experiment: Antimicrobial activity against Candida albicans 1002 by M27-A3 method; assay type: functional; outline: as §2
# Candida albicans [6] = experiment: Antimicrobial activity against Candida albicans 3795 by M27-A3 method; assay type: functional; outline: as §2
# Candida albicans [7] = experiment: Antimicrobial activity against Candida albicans 3795 by M27-A3 method in presence of 50% human serum; assay type: functional; outline: as §1
# Candida albicans [8] = experiment: Antimicrobial activity against Candida albicans 119 harboring FKS1 T1921C mutant gene and FKS1 hotspot1 F641L mutant gene by M27-A3 method; assay type: functional; outline: as §1
# Candida albicans [9] = experiment: Antimicrobial activity against Candida albicans 2762 harboring FKS1 T1922C mutant gene and FKS1 hotspot1 F641S mutant gene by M27-A3 method; assay type: functional; outline: as §1
# Candida albicans [10] = experiment: Antimicrobial activity against Candida albicans 205 harboring FKS1 T1933C mutant gene and FKS1 hotspot1 S645P mutant gene by M27-A3 method; assay type: functional; outline: as §1
# Candida albicans [11] = experiment: Antimicrobial activity against Candida albicans 205 harboring FKS1 T1933C mutant gene and FKS1 hotspot1 S645P mutant gene by M27-A3 method in presence of 50% human serum; assay type: functional; outline: as §1
# Candida albicans [12] = experiment: Antimicrobial activity against Candida albicans 89 harboring FKS1 C1934A mutant gene and FKS1 hotspot1 S645Y mutant gene by M27-A3 method in presence of 50% human serum; assay type: functional; outline: as §1
# Candida albicans [13] = experiment: Antimicrobial activity against Candida albicans 149 harboring FKS1 G1942T mutant gene and FKS1 hotspot1 D648Y mutant gene by M27-A3 method; assay type: functional; outline: as §1
# Candida albicans [14] = experiment: Antimicrobial activity against Candida albicans 121 harboring FKS1 G4082A mutant gene and FKS1 hotspot2 R1361H mutant gene by M27-A3 method; assay type: functional; outline: as §1
# Candida albicans [15] = experiment: Antimicrobial activity against Candida albicans 121 harboring FKS1 G4082A mutant gene and FKS1 hotspot2 R1361H mutant gene by M27-A3 method in presence of 50% human serum; assay type: functional; outline: as §1
# Candida albicans [16] = experiment: Antimicrobial activity against Candida albicans 194 harboring FKS1 C1934T/G4082R mutant gene and FKS1 hotspot1 S645F mutant gene and FKS1 hotspot2 R1361R/H mutant gene by M27-A3 method; assay type: functional; outline: as §1
# Candida albicans [17] = experiment: Antimicrobial activity against Candida albicans A15 harboring FKS1 T1933Y mutant gene and FKS1 hotspot1 S645S/P mutant gene by M27-A3 method in presence of 50% human serum; assay type: functional; outline: as §1
# Candida albicans [18] = experiment: Antimicrobial activity against Candida albicans A15-10 harboring FKS1 T1933C mutant gene and FKS1 hotspot1 S645P mutant by M27-A3 method in presence of 50% human serum; assay type: functional; outline: as §1
# [19] = Inhibition of Candida albicans SC5314 1,3-beta-D-glucan synthase subunit FKS1p
# Outline: (§3)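 Enzyme is product-entrapped 1,3-β-D-glucan synthase, enriched from membranes of each strain grown at 37°C with shaking in YPD broth to early stationary phase. Filtration polymerization assay uses [3H]UDPG, started by adding enzyme and run 60 min at 25°C. Echinocandins are added as serial dilutions, with 1% DMSO controls for anidulafungin. IC50 is from a variable-slope sigmoidal fit; values are triplicate arithmetic means.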
# [20] = Inhibition of Candida albicans 36082 1,3-beta-D-glucan synthase subunit FKS1p; outline: as §3
# [21] = Inhibition of Candida albicans 1002 1,3-beta-D-glucan synthase subunit FKS1p
# Outline: (§4)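 Product-entrapped glucan synthase from YPD-grown cells (37°C, early stationary phase) in a filtration polymerization assay with [3H]UDPG. Echinocandin serial dilutions were added, with 1% DMSO in controls for anidulafungin. Reactions were started with enzyme, run 60 min at 25°C and stopped on ice. IC50 came from a variable-slope sigmoidal fit, in triplicate.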
# [22] = Inhibition of Candida albicans 119 1,3-beta-D-glucan synthase subunit FKS1p T1921C mutant; outline: as §4
# [23] = Inhibition of Candida albicans 177 1,3-beta-D-glucan synthase subunit FKS1p T1922C mutant; outline: as §3
# [24] = Inhibition of Candida albicans 5415 1,3-beta-D-glucan synthase subunit FKS1p T1933C mutant; outline: as §3
# [25] = Inhibition of Candida albicans 90 1,3-beta-D-glucan synthase subunit FKS1p G4082R mutant; outline: as §3
# Candida albicans [26] = experiment: Activity at Candida albicans 1002 1,3-beta-D-glucan synthase subunit FKS1p
# Outline: (§5)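 Glucan synthase from cells grown at 37°C with vigorous shaking to early stationary phase in YPD. Membrane enzyme enriched by product entrapment. Serial echinocandin dilutions; ANF controls held 1% DMSO. Reaction started by adding enzyme, run 60 min at 25°C in a filtration polymerization assay, stopped on ice. IC50 from a variable-slope sigmoidal fit; means of three repetitions on separate days.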
# Candida albicans [27] = experiment: Activity at Candida albicans 3107 1,3-beta-D-glucan synthase subunit FKS1p; outline: as §5
# Candida albicans [28] = experiment: Activity at Candida albicans 119 1,3-beta-D-glucan synthase subunit FKS1p T1921C mutant
# Outline: (§6)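 Product-entrapped 1,3-β-D-glucan synthase from cells grown in YPD at 37°C to early stationary phase. Wells held 50 mM HEPES pH 7.5, 10% glycerol, 1.5 mg/ml BSA, 25 mM KF, 1 mM EDTA, 25 μM GTP-γ-S, 1 μg enzyme and [3H]UDPG (0.015–2 mM). Reactions ran 60 min at 25°C. Vmax and Km came from Lineweaver-Burke plots, in triplicate.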
# Candida albicans [29] = experiment: Activity at Candida albicans 177 1,3-beta-D-glucan synthase subunit FKS1p T1922C mutant; outline: as §6
# Candida albicans [30] = experiment: Activity at Candida albicans 5415 1,3-beta-D-glucan synthase subunit FKS1p T1933C mutant; outline: as §6
# Candida albicans [31] = experiment: Activity at Candida albicans 194 1,3-beta-D-glucan synthase subunit FKS1p C1934T/G4082R mutant; outline: as §6
structure (smiles),measurement,setting,value
CC[C@H](C)C[C@H](C)CCCCCCCCC(=O)N[C@H]1C[C@@H](O)[C@@H](NCCN)NC(=O)[C@@H]2[C@@H](O)CCN2C(=O)[C@H]([C@H](O)CCN)NC(=O)[C@H]([C@H](O)[C@@H](O)c2ccc(O)cc2)NC(=O)[C@@H]2C[C@@H](O)CN2C(=O)[C@H]([C@@H](C)O)NC1=O [CASPOFUNGIN],MIC,Candida albicans [1],0.5 mg/L
same,MIC,Candida albicans [2],0.21 mg/L
same,MIC,Candida albicans [3],0.21 mg/L
same,MIC,Candida albicans [4],0.25 mg/L
same,MIC,Candida albicans [5],0.33 mg/L
same,MIC,Candida albicans [6],0.33 mg/L
same,MIC,Candida albicans [7],0.5 mg/L
same,MIC,Candida albicans [8],2 mg/L
same,MIC,Candida albicans [9],3.33 mg/L
same,MIC,Candida albicans [10],8 mg/L
same,MIC,Candida albicans [11],8 mg/L
same,MIC,Candida albicans [12],8 mg/L
same,MIC,Candida albicans [13],2.67 mg/L
same,MIC,Candida albicans [14],2 mg/L
same,MIC,Candida albicans [15],8 mg/L
same,MIC,Candida albicans [16],4 mg/L
same,MIC,Candida albicans [17],8 mg/L
same,MIC,Candida albicans [18],16 mg/L
same,Ki,[19],0.00297 mg/L
same,IC50,[20],0.0009 mg/L
same,Ki,[20],0.00095 mg/L
same,IC50,[21],0.00175 mg/L
same,Ki,[21],0.00626 mg/L
same,IC50,[22],0.01003 mg/L
same,Ki,[22],0.00492 mg/L
same,IC50,[23],1.091 mg/L
same,Ki,[23],1.8176 mg/L
same,IC50,[24],0.6981 mg/L
same,Ki,[24],2.12249 mg/L
same,IC50,[25],0.02043 mg/L
same,Ki,[25],0.14815 mg/L
same,Km,Candida albicans [26],122 µM
same,Vmax,Candida albicans [26],5.8 nmol/min
same,Km,Candida albicans [27],102 µM
same,Vmax,Candida albicans [27],6.04 nmol/min
same,Km,Candida albicans [28],54 µM
same,Vmax,Candida albicans [28],2.54 nmol/min
same,Km,Candida albicans [29],50 µM
same,Vmax,Candida albicans [29],4.4 nmol/min
same,Km,Candida albicans [30],98 µM
same,Vmax,Candida albicans [30],3.12 nmol/min
same,Km,Candida albicans [31],61 µM
same,Vmax,Candida albicans [31],5.81 nmol/min
"CCCCCOc1ccc(-c2ccc(-c3ccc(C(=O)N[C@H]4C[C@@H](O)[C@@H](O)NC(=O)[C@@H]5[C@@H](O)[C@@H](C)CN5C(=O)[C@H]([C@@H](C)O)NC(=O)[C@H]([C@H](O)[C@@H](O)c5ccc(O)cc5)NC(=O)[C@@H]5C[C@@H](O)CN5C(=O)[C@H]([C@@H](C)O)NC4=O)cc3)cc2)cc1 [ANIDULAFUNGIN] ({pTerphenylCO(4''-OnC5H11)}-[Orn(4R-OH,5R-OH)]T[Hyp][hTyr(3S-OH,4S-OH)]T[Pro(3S-OH,4S-Me)]; lactam 1-C)",MIC,Candida albicans [1],0.5 mg/L
same,MIC,Candida albicans [2],0.03 mg/L
same,MIC,Candida albicans [3],0.03 mg/L
same,MIC,Candida albicans [4],0.25 mg/L
same,MIC,Candida albicans [5],0.06 mg/L
same,MIC,Candida albicans [6],0.06 mg/L
same,MIC,Candida albicans [7],0.44 mg/L
same,MIC,Candida albicans [8],0.16 mg/L
same,MIC,Candida albicans [9],1 mg/L
same,MIC,Candida albicans [10],1.33 mg/L
same,MIC,Candida albicans [11],8 mg/L
same,MIC,Candida albicans [12],8 mg/L
same,MIC,Candida albicans [13],0.83 mg/L
same,MIC,Candida albicans [14],0.25 mg/L
same,MIC,Candida albicans [15],8 mg/L
same,MIC,Candida albicans [16],4 mg/L
same,MIC,Candida albicans [17],2 mg/L
same,MIC,Candida albicans [18],8 mg/L
same,IC50,[19],0.00089 mg/L
same,Ki,[19],0.00133 mg/L
same,IC50,[20],0.00151 mg/L
same,Ki,[20],0.00143 mg/L
same,IC50,[21],0.00796 mg/L
same,Ki,[21],0.00239 mg/L
same,IC50,[22],0.0113 mg/L
same,Ki,[22],0.00677 mg/L
same,IC50,[23],2.622 mg/L
same,Ki,[23],4.34233 mg/L
same,IC50,[24],1.152 mg/L
same,Ki,[24],4.15411 mg/L
same,IC50,[25],0.0406 mg/L
same,Ki,[25],0.0485 mg/L
same,Km,Candida albicans [26],122 µM
same,Vmax,Candida albicans [26],5.8 nmol/min
same,Km,Candida albicans [27],102 µM
same,Vmax,Candida albicans [27],6.04 nmol/min
same,Km,Candida albicans [28],54 µM
same,Vmax,Candida albicans [28],2.54 nmol/min
same,Km,Candida albicans [29],50 µM
same,Vmax,Candida albicans [29],4.4 nmol/min
same,Km,Candida albicans [30],98 µM
same,Vmax,Candida albicans [30],3.12 nmol/min
same,Km,Candida albicans [31],61 µM
same,Vmax,Candida albicans [31],5.81 nmol/min
